Measured values reported in PubChem BioAssay.
Activity calls are given as the source filed them.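 Rule for the calls, unless noted: active = visually confirmed hit in the image check and inhibition above 20%; inconclusive = visually confirmed hit but inhibition not above 20%; inactive = no visual hit in the image check.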

Columns and labels:
[1] = inhibitors of TNFa-induced NFkB p65 translocation, primary screen, imaging, HUVEC, MLSMR starter and 10KST1 sets (AID 438;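 active = inhibition above 20% together with a positive visual image hit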;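 note: compound added about 3h40 before a 20 min TNFalpha stimulation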;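 for inhibition: signal is the nuclear over cytoplasmic p65 intensity ratio per well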); conditions: HUVEC TNFa-induced p65 nuclear translocation; cell count: measured here: nuclei count (cytotoxicity indicator), at 2.08 µM; inhibition: at 2 µM, stronger effect = higher value, 0% TNFa-plus-vehicle, 100% no-TNFa wells
[2] = inhibitors of mutant huntingtin aggregation, primary screen, imaging, exon1htt(103Q)mCFP cells, high-content imaging (AID 483;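 active = visual image review flags a hit and inhibition of aggregation exceeds 20%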;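 note: compound exposure lasted 3 days before fixation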;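 for nuclei count: percent of the per-plate median nuclei count of sample wells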); conditions: exon1htt(103Q)mCFP cell line, aggregate imaging, at 2 µM; inhibition of aggregation: stronger effect = higher value; nuclei count: measured here: cell count, toxicity
[3] = inhibitors of E-selectin induction by TNFa, primary screen, imaging, HUVEC, immunofluorescence, MLSMR starter and 10KST1 sets (AID 487); conditions: HUVEC TNFalpha-induced E-selectin immunofluorescence imaging, at 2 µM; inhibition: stronger effect = higher value; nuclei count: measured here: cell number, toxicity;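 for inhibition: signal is fraction of cell area covered by stained E-selectin grains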;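 for nuclei count: 100% = median nuclei count of all wells on the same plate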
[4] = biological target: Voltage-gated potassium channel subunit beta-2 (Rattus norvegicus) (UniProt P62483); assay: KvBeta enzyme negative modulators, primary screen, biochemical, NADPH fluorescence (AID 622;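 active = fluorescence slope higher than the sample average by over 3 SD, cut at about -0.22 in these data, passing the limit was not always enough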;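 note: slope of raw intensity against log time taken from 70 to 1610 s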); conditions: recombinant KvBeta, 4-cyanobenzaldehyde reduction, at 10 µM, stronger effect = higher value
Chain of Voltage-gated potassium channel subunit beta-2 (Rattus norvegicus) (P62483 whole entry, looked up): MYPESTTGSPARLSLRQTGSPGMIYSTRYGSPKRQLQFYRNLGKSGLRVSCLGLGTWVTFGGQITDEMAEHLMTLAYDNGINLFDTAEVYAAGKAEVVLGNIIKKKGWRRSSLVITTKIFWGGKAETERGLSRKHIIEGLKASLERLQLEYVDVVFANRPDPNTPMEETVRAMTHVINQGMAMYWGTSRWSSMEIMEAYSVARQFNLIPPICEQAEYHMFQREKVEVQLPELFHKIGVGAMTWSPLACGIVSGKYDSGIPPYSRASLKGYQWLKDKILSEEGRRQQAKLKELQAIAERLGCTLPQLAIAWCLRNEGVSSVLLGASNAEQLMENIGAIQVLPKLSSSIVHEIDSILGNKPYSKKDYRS

[5] = biological target: Voltage-gated potassium channel subunit beta-2 (Rattus norvegicus) (UniProt P62483); assay: KvBeta positive modulators, primary screen, biochemical, NADPH fluorescence (AID 623;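 active = NADPH fluorescence slope more negative than the mean of all samples by about 3 SD, 99.7% confidence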;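 note: fluorescence intensity change per second fitted from 20 to 320 s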); conditions: Recombinant KvBeta, NADPH fluorescence decrease slope, 10 min; at 10 µM; stronger effect = lower value
[6] = biological target: Alpha-2C adrenergic receptor (Homo sapiens) (UniProt P18825); assay: modulators of alpha2C/GIRK thallium flux, primary screen, cell-based, HEK293 alpha2C/GIRK1/2 (AID 624;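 active = fluorescence slope after compound addition differing from the mean of all screened samples at 99.7% confidence, in either direction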;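 note: slope of fluorescence ratio to pre-addition baseline per second over 15 to 24 s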); conditions: thallium flux BTC fluorescence, at 10 µM, actives lie on both sides
Chain of Alpha-2C adrenergic receptor (Homo sapiens) (P18825 whole entry, looked up): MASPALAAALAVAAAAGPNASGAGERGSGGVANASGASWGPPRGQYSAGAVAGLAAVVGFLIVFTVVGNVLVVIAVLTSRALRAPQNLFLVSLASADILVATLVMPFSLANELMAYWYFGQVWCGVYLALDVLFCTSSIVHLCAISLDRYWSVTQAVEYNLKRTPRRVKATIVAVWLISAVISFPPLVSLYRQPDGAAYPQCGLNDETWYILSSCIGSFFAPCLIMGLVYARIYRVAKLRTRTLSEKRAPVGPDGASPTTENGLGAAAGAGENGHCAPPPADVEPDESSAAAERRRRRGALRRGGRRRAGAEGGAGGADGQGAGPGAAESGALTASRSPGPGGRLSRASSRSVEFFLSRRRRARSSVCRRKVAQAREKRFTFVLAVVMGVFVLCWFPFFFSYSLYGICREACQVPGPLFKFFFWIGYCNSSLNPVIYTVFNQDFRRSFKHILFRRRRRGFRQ

[7] = inhibitors of larval lipid processing in zebrafish, primary screen, whole organism, PED6 fluorescence, gall bladder and intestine (AID 686;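 active = a full or partial loss of lipid-probe fluorescence in the fish gall bladder, intestine or both, judged by eye; inactive = no fluorescence loss, or compound toxic to the fish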;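 note: larvae 5 to 7 days old with five fish per well; signal comes from phospholipase A2 cleavage of quenched PED6 carried via bile; overnight exposure to compound and PED6 before scoring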); conditions: Zebrafish larvae PED6 lipid processing, fluorescence scoring; screened at 20 µM (by protocol)
How it was run: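 Test system – live zebrafish larvae aged 5-7 days, whole organism · Buffer or medium – E3 fish medium · Reagent – quenched phospholipase substrate PED6, 100 nM final, ingested by larvae · Doses – 20 µM single dose · Incubation – overnight compound and PED6 incubation · Technique – visual fluorescence microscopy scoring of gall bladder, gut · Read-out basis – visual per-well fluorescence inhibition score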

[8] = inhibitors of Sendai virus-induced IRF3 signaling, primary screen, TLR/RLR signaling modifier project, cell-based, Sendai virus stimulus, luciferase, 10K MLSCN set (AID 602276;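 active = inhibition at or above 50% at 10 µM; inactive = inhibition below 50%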;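 note: firefly luciferase from ISG56 promoter only with Renilla not read in this screen; 0% = Sendai virus plus DMSO and 100% = medium plus DMSO without virus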); conditions: HEK293 RL24 IRF3 luciferase reporter, at 10 µM, stronger effect = higher value
[9] = inhibitors of poly I:C-induced TLR3 signaling, primary screen, cell-based, poly I:C stimulus, luciferase, 10K MLSCN set (AID 602277;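 active = inhibition of the reporter signal at or above 50%; inactive = inhibition below 50%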); conditions: HEK293-TLR3 RL24 IRF3 luciferase reporter, at 10 µM, stronger effect = higher value

Row | Compound | cell count [1] | inhibition [1] | inhibition of aggregation [2] | nuclei count [2] [%] | inhibition [3] | nuclei count [3] [%] | fluorescence slope [4] | NADPH fluorescence slope [5] | slope [6] | outcome [7] | inhibition [8] | inhibition [9]
1 | COC(=O)c1ccc(CSc2nnnn2Cc2ccccc2)cc1 | 341 | 3% (inactive) | -32.1% (inactive) | 108 | -32.4% (inactive) | 104 | -0.322 (inactive) | 3.4e-06 (inactive) | 0.00496 (inactive) | inactive | 9.31% (inactive) | 37.9% (inactive)
2 | CCOC(=O)C1=C(c2ccccc2)N2CCS(=O)(=O)N=C2S1 | 531 | 0.5% (inactive) | -5.8% (inactive) | 105 | -98.9% (inactive) | 108 | -0.271 (inactive) | -1e-05 (inactive) | 0.0047 (inactive) | inactive | 16.1% (inactive) | 20.5% (inactive)
3 | Cn1c(C(=O)NCc2cccnc2)cc2sccc21 | 560 | -4.9% (inactive) | 1.2% (inactive) | 104 | -25% (inactive) | 110 | -0.436 (inactive) | 3.4e-05 (inactive) | 0.00497 (inactive) | inactive | -11.9% (inactive) | -21.5% (inactive)
4 | CC(=O)Nc1ccccc1OCC(=O)c1cc(C)n(Cc2cccs2)c1C | 425 | -2% (inactive) | -13.7% (inactive) | 45.4 | -54.1% (inactive) | 107 | -0.475 (inactive) | -4.2e-05 (inactive) | 0.00662 (inactive) | inactive; toxic | 49.5% (inactive) | -26.5% (inactive)
5 | O=C(NC1CCCCC1NC(=O)c1ccco1)c1ccco1 (centres undefined) | 726 | 10.2% (inactive) | -7.6% (inactive) | 108 | 65.3% (inactive) | 112 | -0.384 (inactive) | -1.6e-05 (inactive) | 0.00439 (inactive) | inactive | -10.8% (inactive) | -8.21% (inactive)
6 | Cc1nc2ncnn2c(N2CCC(C(=O)NCC3CCCO3)CC2)c1Cc1ccccc1 (centres undefined) | 642 | -10.1% (inactive) | -26.5% (inactive) | 97 | -143% (inactive) | 112 | -0.407 (inactive) | -2.8e-05 (inactive) | 0.00509 (inactive) | inactive | 8.8% (inactive) | 19.2% (inactive)
7 | CC(C)NC(=O)c1ccccc1NC(=O)CCS(=O)(=O)Cc1ccccc1 | 560 | 6.6% (inactive) | -10% (inactive) | 108 | -26% (inactive) | 107 | -0.516 (inactive) | 2.6e-05 (inactive) | 0.00472 (inactive) | inactive | -21.6% (inactive) | -8.53% (inactive)
8 | CCN(CC)S(=O)(=O)c1ccc2c(c1)nc(SCn1nnc3ccccc3c1=O)n2CC | 765 | 6% (inactive) | 6.8% (inactive) | 94.2 | -114% (inactive) | 129 | -0.433 (inactive) | -6.2e-05 (inactive) | 0.00509 (inactive) | inactive | 15.4% (inactive) | 11.9% (inactive)
9 | COc1ccccc1C(=O)NCC(c1cccnc1)N(C)C (centres undefined) | 776 | -2.2% (inactive) | -39.1% (inactive) | 112 | 1.4% (inactive) | 122 | -0.422 (inactive) | -5.3e-05 (inactive) | 0.00557 (inactive) | inactive | 10.3% (inactive) | 4.98% (inactive)
10 | Cc1csc(NC(=O)Nc2cccc(Cl)c2)n1 | 506 | 1.8% (inactive) | -3.3% (inactive) | 97.5 | -98.3% (inactive) | 113 | -0.373 (inactive) | -3.7e-05 (inactive) | 0.00525 (inactive) | active; weak signal in gallbladder only | -37.7% (inactive) | -119% (inactive)
11 | CC(=O)NCCC(=O)Nc1ccc(C)c(F)c1 | 417 | -4.4% (inactive) | -5.1% (inactive) | 109 | -55.7% (inactive) | 110 | -0.451 (inactive) | -1.3e-05 (inactive) | 0.00617 (inactive) | inactive | -3.46% (inactive) | -7.08% (inactive)
12 | CCC(=O)Nc1ccc(NC(=O)c2ccccn2)cn1 | 778 | -11% (inactive) | -6.5% (inactive) | 102 | -9.1% (inactive) | 104 | -0.402 (inactive) | -5.9e-05 (inactive) | 0.00517 (inactive) | inactive | -3% (inactive) | 99.2% (active)
13 | COc1ccc(CN(CC(=O)NCC2CCCO2)C(=O)CCC(=O)Nc2cc(C)on2)cc1 (centres undefined) | 242 | 7.6% (inactive) | 7.1% (inactive) | 89.3 | 13.1% (inactive) | 104 | -0.399 (inactive) | -1.6e-05 (inactive) | 0.00463 (inactive) | inactive | -9.53% (inactive) | -6.1% (inactive)
14 | O=C(NC1=NCCS1)c1ccc2c(c1)C(=O)N(Cc1ccco1)C2=O | 447 | 0% (inactive) | 19.6% (inactive) | 96.6 | -60.7% (inactive) | 111 | -0.387 (inactive) | 2.7e-06 (inactive) | 0.00529 (inactive) | inactive | 19.1% (inactive) | 24.4% (inactive)
15 | O=C(CSCc1n[nH]c(=O)[nH]1)NCCOc1cccc(Oc2ccccc2)c1 | 615 | -13% (inactive) | 8.5% (inactive) | 77.7 | -16.1% (inactive) | 105 | -0.417 (inactive) | -6.7e-05 (inactive) | 0.00545 (inactive) | inactive | -14.2% (inactive) | 2.61% (inactive)
16 | Cc1cc(C(=O)Nc2c(C)n(C)n(-c3ccccc3)c2=O)c(C)o1 | 330 | -1.4% (inactive) | 5.3% (inactive) | 101 | 2% (inactive) | 100 | -0.412 (inactive) | -7.3e-05 (inactive) | 0.00524 (inactive) | inactive | 17% (inactive) | 14.7% (inactive)
17 | O=C(O)C(c1ccccc1)N1CCCC1 (centres undefined) | 643 | 3.4% (inactive) | -1.7% (inactive) | 108 | -110% (inactive) | 104 | -0.291 (inactive) | -6.9e-06 (inactive) | 0.00482 (inactive) | inactive | 13% (inactive) | 8.7% (inactive)
18 | CN(C)C(CNC(=O)Nc1cccc(Cl)c1)c1cccnc1 (centres undefined) | 298 | -5.5% (inactive) | 1.1% (inactive) | 67.5 | -40.7% (inactive) | 115 | -0.427 (inactive) | -5.1e-06 (inactive) | 0.00889 (active) | inactive | 18.9% (inactive) | 26.3% (inactive)
19 | COc1ccc(CNc2oc(-c3cccc4ccccc34)nc2C#N)cc1 | 570 | -3.4% (inactive) | 8.1% (inactive) | 86.3 | 56.8% (inactive) | 86.1 | -0.183 (inactive) | 6.8e-06 (inactive) | 0.00641 (inactive) | inactive | 4.97% (inactive) | 7.07% (inactive)
20 | O=C(c1cccnc1)N1CCN(C(=O)c2ccccc2F)CC1 | 343 | 1% (inactive) | -7.4% (inactive) | 97.7 | -6% (inactive) | 114 | -0.353 (inactive) | -3.8e-05 (inactive) | 0.00512 (inactive) | inactive | -1.4% (inactive) | 99.3% (active)
21 | CN1C(=O)c2oc3ccccc3c(=O)c2C1c1ccccn1 (centres undefined) | 404 | 5.4% (inactive) | -16.4% (inactive) | 106 | -28.5% (inactive) | 87.5 | -0.437 (inactive) | -4.2e-05 (inactive) | 0.00452 (inactive) | inactive | 18% (inactive) | 12% (inactive)
22 | COC(=O)c1ccc(NC(=O)C2C3CCC(C3)C2C(=O)O)cc1 (centres undefined) | 416 | 2.5% (inactive) | 0% (inactive) | 89.6 | 52.5% (inactive) | 103 | -0.39 (inactive) | -1.7e-05 (inactive) | 0.00477 (inactive) | inactive | -12.2% (inactive) | -15.9% (inactive)
23 | C=CCn1c(SCC(=O)Nc2ccc3c(c2)OCO3)nc2ccccc2c1=O | 388 | -0.4% (inactive) | 1.9% (inactive) | 96.8 | 37.8% (inactive) | 90.6 | -0.429 (inactive) | -3.8e-05 (inactive) | 0.00549 (inactive) | inactive | 15.8% (inactive) | 14.8% (inactive)
24 | CCOc1ccccc1C1N(c2ccc(F)cc2)C(=O)C2CCCN21 (centres undefined) | 465 | -0.3% (inactive) | -10.1% (inactive) | 103 | 45.7% (inactive) | 91.5 | -0.349 (inactive) | -4.9e-05 (inactive) | 0.00484 (inactive) | inactive | 13.2% (inactive) | 17.1% (inactive)
25 | CC(OC(=O)c1ccco1)C(=O)NCc1cccs1 (centres undefined) | 609 | -4.4% (inactive) | 7.4% (inactive) | 83 | -95.9% (inactive) | 113 | -0.444 (inactive) | -6e-05 (inactive) | 0.00449 (inactive) | inactive | 17.9% (inactive) | 25.3% (inactive)
26 | Cc1ccc(S(=O)(=O)N2CCN(C(=O)CSc3nc4ccccc4c(=O)[nH]3)CC2)c(C)c1 | 541 | -30.9% (inactive) | -12.7% (inactive) | 113 | -13.1% (inactive) | 130 | -0.331 (inactive) | 1.8e-05 (inactive) | 0.00493 (inactive) | inactive | 8.86% (inactive) | 4.21% (inactive)
27 | COc1cccc(NC(=O)c2ccccc2NS(C)(=O)=O)c1 | 328 | -6.5% (inactive) | -12.9% (inactive) | 112 | -133% (inactive) | 149 | -0.418 (inactive) | -3.8e-05 (inactive) | 0.00548 (inactive) | inactive | 18.7% (inactive) | 13.1% (inactive)
